Source: PubChem BioAssay (several laboratories)
A3A deaminase: human APOBEC3A DNA deaminase inhibition; recombinant A3A, FAM/TAMRA ssDNA deamination fluorescence; inhibition, % at 20 µM; 330,000 tested, 0.41% active; AID 493011;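 active means at least 40% inhibition at 20 µM here, with at most 30% in a related deaminase screen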;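 further: plate controls were A3A with DMSO for no effect and wells lacking A3A enzyme for full effect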
Target sequence (P31941 whole entry, looked up): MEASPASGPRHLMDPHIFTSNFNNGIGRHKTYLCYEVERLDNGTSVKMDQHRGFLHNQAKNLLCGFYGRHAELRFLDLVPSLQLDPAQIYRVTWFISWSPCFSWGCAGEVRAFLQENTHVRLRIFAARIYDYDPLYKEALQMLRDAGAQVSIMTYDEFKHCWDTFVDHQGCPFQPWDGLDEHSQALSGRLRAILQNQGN
FN deposition inh: fibronectin deposition inhibition; AH1F fibroblasts, Alexa488-fibronectin deposition fluorescence, overnight; inhibition, % at 12.6 µM; 350,000 tested, 0.086% active;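 active means mean inhibition across replicates of 30% or more, regardless of how many single replicates reach that level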;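 further: positive control wells lacked labelled fibronectin entirely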
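Material: AH1F fibroblast monolayer depositing Alexa488-labelled fibronectin into matrix | Input: 10000 AH1F cells/well | Medium: DMEM plus 2% serum, read in PBS | Reagent: Alexa488-fibronectin, 24 nM final in well | Compound dosing: One dose per compound, pinned | Schedule: 1 h adhesion, overnight exposure | Measured by: Fluorescence at 485 nm excitation, 525 nm emission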
APOBEC3G inh: inhibitors of human APOBEC3G DNA deaminase. Q9HC16. inhibition, % at 20 µM. 330,000 tested, 0.28% active. recombinant A3G, ssDNA deamination FAM/TAMRA fluorescence. AID 493012;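 active means inhibition of at least 40% at 20 µM, with no more than 30% in the related APOBEC3A deaminase screen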;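 further: plate controls were DMSO wells with A3G for no effect and wells lacking A3G enzyme for full effect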
Target sequence (Q9HC16 whole entry, looked up): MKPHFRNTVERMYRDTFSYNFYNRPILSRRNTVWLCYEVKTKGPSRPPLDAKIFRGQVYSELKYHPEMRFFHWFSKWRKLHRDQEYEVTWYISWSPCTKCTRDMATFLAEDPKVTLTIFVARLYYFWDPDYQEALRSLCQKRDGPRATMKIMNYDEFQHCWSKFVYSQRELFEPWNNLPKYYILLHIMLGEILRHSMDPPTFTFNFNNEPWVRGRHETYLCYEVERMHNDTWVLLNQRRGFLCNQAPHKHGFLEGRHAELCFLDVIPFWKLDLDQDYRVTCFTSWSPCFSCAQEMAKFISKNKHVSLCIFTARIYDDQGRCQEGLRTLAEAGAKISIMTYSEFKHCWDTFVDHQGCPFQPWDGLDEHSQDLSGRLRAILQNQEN
ABHD5-PLIN5 inh: ABHD5-PLIN5 protein interaction inhibition; 360,000 tested, 0.78% active; Split G. princeps luciferase complementation, luminescence, 4 h; inhibition, % at 4 µM;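 active means inhibition above the mean inhibition across every tested compound plus 3 SD, cut at about 22% in these data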;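 further: 0% = DMSO only wells and the 100% control is not disclosed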
ABHD5-PLIN5 conf: confirmation of human ABHD5-PLIN5 interaction inhibitors. biochemical ABHD5-PLIN5 interaction, luminescence. inhibition, % at 4 µM. 2,200 tested, 67% active. shares compounds with ABHD5-PLIN5 inh; in the data active means inhibition above about 23%;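 further: 0% = DMSO vehicle wells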
HNF4 counter: HNF4 split-luciferase signal hit, counter-screen. shares compounds with ABHD5-PLIN5 inh. HNF4 dimerization, luminescence, biochemical. inhibition, % at 4 µM. 2,200 tested, 77% active;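 active means mean inhibition across replicate wells exceeding the computed hit threshold, cut at about 13% in these data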;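 further: light from luciferase halves that rejoin when HNF4 fusion proteins dimerize; 0% = DMSO only wells and the 100% control is not given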
Active calls of the source: *; · = not tested or not shown. Rows were chosen to be rich in hits. Some 1.2% of all compounds tested hit in one or more screens of this group.

SMILES	A3A deaminase	FN deposition inh	APOBEC3G inh	ABHD5-PLIN5 inh	ABHD5-PLIN5 conf	HNF4 counter
CCOc1ccccc1C1N=C(c2ccc(OC)cc2)CC(c2ccccc2O)N1 (configuration not stated)	4	-16	-1	25*	57*	48*
CCCCCCCCCc1conc1C(=O)/C=C/c1oc2c(c1C)CCC(C)C2 (configuration not stated)	·	1	·	42*	37*	-1
O=C(C[C@@H]1CC[C@H]2[C@@H](COC[C@H](O)CN2C(=O)c2ccccc2F)O1)NCc1ccc(Cl)cc1	·	-2	·	·	·	·
Cc1ccsc1/C=N/NC(=O)CNC(=O)c1ccco1	9	6	5	-2	·	·
Cc1ccccc1-n1c(=O)cc(N2CCCCCC2)[nH]c1=O	-2	-13	-4	4	·	·
COc1ccc(N2C(=O)CSC2c2ccc(F)cc2)cc1 (configuration not stated)	-2	1	-8	9	·	·
O=C(C=C1SCCS1)/C=C/c1ccco1	60	·	33	31*	44*	48*
CCOc1cc(/C=C(\C#N)C(=O)NCC2CCCO2)ccc1O (configuration not stated)	-3	-4	-11	3	·	·
COC(=O)CCS(=O)(=O)c1nc(-c2ccccc2)cc(C(F)(F)F)n1	-2	·	-3	51*	85*	105*
Cn1nnnc1SCC(=O)Nc1ccc(Br)cc1Br	0	-6	-5	3	·	·
Cc1cccc(OCCNc2cc(N3CCN(CCO)CC3)ccc2[N+](=O)[O-])c1	0	9	-2	27*	16	9
NS(=O)(=O)c1ccc(CCNC(=O)c2cc(-c3ccccc3)nc3ccccc23)cc1	-4	2	-10	-1	·	·
CNC[C@H](Cc1ccccc1)NC[C@@H](Cc1cccc2ccccc12)NCCc1ccc(C)cc1	-1	5	-6	39*	5	14*
CNC(=O)C[C@H]1CC[C@H]2[C@H](COc3ccc(NC(=O)Nc4ccccc4)cc3C(=O)N2C)O1	·	0	·	·	·	·
O=C(O)/C=C/C(=O)c1c(-c2ccccc2)[nH]c2ccccc12	-5	-9	3	62*	96*	94*
CS(=O)(=O)c1nc(-c2ccc(F)cc2)cc(C(F)(F)F)n1	·	25	·	51*	63*	99*
CCN1/C(=C/c2ccc3ccccc3[n+]2CC)C=Cc2ccccc21	20	·	19	41*	55*	53*
COc1ccccc1NC(=O)N1C[C@@H](O)COC[C@H]2O[C@@H](CC(=O)NCCc3ccccc3)CC[C@@H]21	·	-4	·	·	·	·
CCN1CCC(O)(/C=C/c2ccc(C(C)C)cc2)C(C(=O)/C=C/c2ccc(C(C)C)cc2)C1 (configuration not stated)	·	0	·	67*	78*	79*
C#CCOCCOCCOCCNc1nc(N2CCN(C(=O)CCCCCCCCCCNC(=O)[C@H](CCCCN)n3cc(CCO)nn3)CC2)nc(N2CCN(C(=O)CCCCCCCCCCNC(=O)[C@H](CCCCN)n3cc(CCCC(=O)O)nn3)CC2)n1	1	3	0	16	·	·
Cc1ccc(C(=O)/C=C/c2cc(Br)cc(Br)c2O)o1	9	1	8	30*	59*	25*
Cc1ccc2nc3c(cc(C(=O)NCc4ccco4)c(=N)n3Cc3ccco3)c(=O)n2c1	95	0	89	33*	10	29*
COc1cc(OC)c(OC)cc1/C=N/n1c(-c2n[nH]c3c2CCC3)n[nH]c1=S	-6	0	39	-2	·	·
COc1ccc(C[C@@H]2CCn3cc(nn3)COC[C@@H](C(C)C)NC2=O)cc1	·	-7	·	·	·	·
COCC[N+]1(C)CCCCC1	101	-6	34	-3	·	·
SMILES	A3A deaminase	FN deposition inh	APOBEC3G inh	ABHD5-PLIN5 inh	ABHD5-PLIN5 conf	HNF4 counter
CC(=O)c1ccc(OCc2cn(CC(=O)c3ccc(O)cc3)nn2)c(C)c1	·	0	·	6	·	·
CCCN1C[C@@H](C)[C@H](OC)CN(C)C(=O)c2cc(NC(=O)COC)ccc2OC[C@@H]1C	·	21	·	·	·	·
CC(Sc1ccsc1[N+](=O)[O-])C(=O)NCc1ccco1 (configuration not stated)	5	4	-2	28*	10	21*
CCc1cc(C(c2ccc(OC)c(OC)c2)N2CCOCC2)c(NC(=O)c2ccccc2)s1 (configuration not stated)	-4	8	-10	33*	99*	86*
CCC(c1ccccc1)c1noc(CCN(CC)CC)n1 (configuration not stated)	·	4	·	60*	73*	32*
COc1ccc(OC)c2cc3ccccc3cc12	·	·	·	48*	67*	12
COC(=O)c1cc(=O)n(Cc2ccc3c(c2)OCO3)c(=Nc2ccc(F)cc2)s1	-3	10	-8	2	·	·
COc1ccc(-c2csc(NC3OC(=O)c4c3ccc(OC)c4OC)n2)cc1OC (configuration not stated)	-6	6	0	34*	63*	49*
COc1ccc(S(=O)(=O)Nc2cccc3c2O[C@H](CN(C)Cc2ccncc2)[C@@H](C)CN([C@H](C)CO)C3=O)cc1	0	8	-2	24*	3	0
Cc1nnc(NC(=O)C2CC(=O)N(c3ccc4c(c3)OCCO4)C2)s1 (configuration not stated)	0	8	-4	-5	·	·
CCOc1cc(/C=C/C(=O)c2ccc(OC)c(CN3CCOCC3)c2)cc(Br)c1O	0	8	-29	23*	30*	24*
CCn1cnc2c1c(=O)n(CC(=O)Nc1cc(C)on1)c(=O)n2Cc1ccccc1	0	-15	-3	-5	·	·
CCN1C/C(=C/c2cccc([N+](=O)[O-])c2)C(=O)/C(=C/c2cccc([N+](=O)[O-])c2)C1	·	-5	·	40*	102*	97*
N=C1C=CC(=C(c2ccc(N)cc2)c2ccc(N)cc2)C=C1	·	-10	·	34*	56*	60*
COc1cc(C2Oc3ccccc3C=C2[N+](=O)[O-])cc(OC)c1OC (configuration not stated)	·	17	·	40*	95*	94*
CCCCn1nnnc1C1(C)CCC(=O)N1CCCn1ccnc1 (configuration not stated)	·	·	·	59*	47*	46*
